Screening results (PubChem)
FN deposit inh = fibronectin deposition inhibition; 350,000 tested, 0.086% active; inhibition, % at 12.6 µM; AH1F fibroblasts, Alexa488-fibronectin deposition fluorescence, overnight; AID 743247;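 active = mean inhibition across replicates of 30% or more, regardless of how many single replicates reach that level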;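 also: positive control wells lacked labelled fibronectin entirely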
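Material: AH1F fibroblasts assembling fluorescent fibronectin matrix; amount: 10000 AH1F cells/well; medium: DMEM, 2% serum; reagent: Alexa488-fibronectin, 24 nM final in well; dosing: single compound dose, delivered by pin transfer; incubation: 1 h adhesion, overnight exposure; detection: fluorescence after three HBSS washes, excitation 485 nm, emission 525 nm; measure: fibronectin deposition inhibition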
F508del corr = CFTR F508del correction in bronchial cells; CFBE cells, YFP halide quenching; stimulated with forskolin plus potentiator P3; % fluorescence drop versus neutral controls; activity (quench increase), % at 7.58 µM; 350,000 tested, 0.36% active; AID 720511;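 active = mean added fluorescence quench of at least 8% versus neutral control, with both replicates also reaching 8%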;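 also: cells transiently co-express mutant CFTR-F508del with the halide-sensitive YFP; corrector assay measuring rescue of mutant channel to the surface after 24 h compound exposure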
HIV Env fusion = HIV envelope-mediated fusion inhibition. inhibition, % at 12.3 µM. 360,000 tested, 1.1% active. AID 651610. HeLa-JRFL Env/CEM21 cell fusion, luciferase;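 active = mean replicate inhibition score of at least 50 and every replicate individually at or above 50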;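 also: 0% = plate neutral controls and 100% = maraviroc near 300 nM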
PAX8 inh HTS = inhibitors of PAX8 transcriptional activity in RMG-I cells. inhibition, % at 12.6 µM. 360,000 tested, 1.2% active. RMG-I TPO-luciferase reporter, SteadyGlo, 24 h;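 active = mean replicate inhibition at least 60% with every replicate also reaching 60%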;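 also: luciferase light reporting Pax8 driven TPO promoter activity; plate controls were median of neutral control wells for no effect and mitoxantrone controls for full effect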
PGC1a acetyl inh = PGC1a acetylation modulation, inhibitor mode | U2OS PGC1a acetylation, AlphaScreen anti-acetyl-lysine; with virally co-expressed GCN5 acetyltransferase | inhibition, % at 15.6 µM | 350,000 tested, 0.17% active;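 active = every replicate shows inhibition of at least 40%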;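 also: 0% = neutral control wells and 100% = positive control wells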
EWS-Fli inh = EWS/Fli transcriptional activity inhibition; A673 NR0B1-luciferase reporter, viability-normalised; inhibition, % at 12.6 µM; 350,000 tested, 0.67% active; AID 651661;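 active = mean inhibition of at least 50% after viability correction, with every replicate also passing that limit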;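 also: firefly luciferase signal divided by Alamar Blue viability fluorescence both relative to DMSO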
* hit, by the source's call; ? = inconclusive; / = no result shown; [ ] = another dose, or the depositor's remark. The list is not random: actives were taken first. Their share in the collection is about 2.3%.

SMILES | FN deposit inh | F508del corr | HIV Env fusion | PAX8 inh HTS | PGC1a acetyl inh | EWS-Fli inh
COc1ccc([Si](C)(C)[C@@H]2[C@@H](CCO)O[C@]3(C(=O)N(Cc4cccc(NC(C)=O)c4)c4ccccc43)[C@H]2C)cc1 | / | 1 | 14[16.7 µM] | 103* | -11 | 21
O=C(Nc1ccccc1)C1Cc2c(-c3ccc(Cl)cc3)ccnc2O1 (stereo unspecified) | -2 | 2 | 15 | -20 | / | 2
C[C@@H]1CN([C@H](C)CO)C(=O)c2cccc(NC(=O)Nc3cccc4ccccc34)c2O[C@H]1CN(C)C(=O)Nc1ccc(C(F)(F)F)cc1 | / | 1 | 18[16.7 µM] | 81* | -5 | 10
COc1ccc(S(=O)(=O)Nc2ccc3c(c2)CC(=O)N([C@@H](C)CO)C[C@H](C)[C@H](CN(C)S(=O)(=O)c2cccs2)O3)cc1 | -1 | 0 | 80*[16.7 µM] | -25 | 2 | 13
COc1ccc(Oc2ccc(/C=C/C(=O)c3cccc(OC)c3)cc2[N+](=O)[O-])cc1 | 3 | 2 | / | 108* | 2 | 49
CC(C)C[C@@]12C(=O)N(c3cccc(Br)c3)C(=O)N1[C@H](c1ccc(F)cc1)[C@@H]1C(=O)N(C3CCCCC3)C(=O)[C@@H]12 | -3 | 5 | 104* | 9 | / | 0
C[C@@H]1CN([C@@H](C)CO)C(=O)Cc2cc(NC(=O)Nc3ccc(C(F)(F)F)cc3)ccc2O[C@H]1CN(C)Cc1ccc(C(F)(F)F)cc1 | / | -1 | 56*[16.7 µM] | 64* | 6 | 9
C[C@@H]1CN([C@H](C)CO)C(=O)c2cc(NS(=O)(=O)c3cccs3)ccc2O[C@@H](C)CCCCO[C@@H]1CN(C)Cc1ccc(C(F)(F)F)cc1 | / | 5 | 15[16.7 µM] | 94* | -8 | -1
C[C@H]1CN([C@@H](C)CO)S(=O)(=O)c2ccc(Br)cc2O[C@H]1CN(C)Cc1ccc(F)cc1 | 6 | -2 | 71*[16.7 µM] | 1 | -17 | -9
Nc1ccn([C@@H]2O[C@H](CO)[C@@H](O)[C@@H]2O)c(=O)n1 | -3 | 19* | 47 | 36 | 3 | 43
Cc1ccc(C(=O)Nc2ccc3c(c2)OCCO3)c(Cl)c1 | -11 | -3 | -5 | 52 | / | 63*
CC1=C(C(=O)NC2CCCCC2C)C2(CCC(C)CC2)OC1=O (stereo unspecified) | 0 | 9.9* | -20 | -7 | / | 3
CC(C)(C)c1ccc(C(=O)c2c[nH]c(C(=O)NCc3cccnc3)c2)cc1 | 2 | / | 31 | / | -257 | /
CCCNC(=O)N1CC2(CCN(C(=O)COC)CC2)c2c(n(C)c3cc(OC)ccc23)[C@@H]1CO | / | -2 | / | / | 1 | -13
CN=c1scc(-c2cccs2)n1/N=C/c1ccc(O)c(O)c1O | -15 | 1 | -253 | 33 | / | 26
CCOC(=O)[C@]12CCCC=C1N(Cc1ccccc1)C(=O)[C@H](CC(=O)N1CCN(C(=O)c3ccco3)CC1)C2 | 0 | 0 | -5 | 71* | / | -8
COc1ccc2c3c([nH]c2c1)[C@@H](CO)N(C(=O)Cc1ccccc1)CC31CCN(C(=O)Cc2ccccc2)CC1 | / | 1 | / | / | 10 | 9
O=C(C[C@H]1C[C@@H]2c3cc(NC(=O)c4cccnc4)ccc3O[C@@H]2[C@@H](CO)O1)NC1CCCC1 | -3 | 2 | / | / | -5 | -5
COCC(=O)N(C)C[C@@H]1Oc2cc(C#CCC3CCCC3)ccc2S(=O)(=O)N([C@H](C)CO)C[C@@H]1C | / | 1 | -2[16.7 µM] | 5 | -3 | 2
O=C(C[C@H]1C/C=C/CC[C@H](Cc2ccc(F)cc2)C(=O)O[C@H](c2ccccc2)CNC1=O)NCCO | 1 | -1 | ? | 3 | / | 4
Cc1c(Cl)cccc1NC(=O)N1CCCN(c2nc(-c3ccccc3)ns2)CC1 | 10 | 4 | 55* | 37 | -2 | 22
O=C(C[C@H]1CC[C@H]2[C@@H](COC[C@@H](O)CN2S(=O)(=O)c2cccc(Cl)c2)O1)Nc1ccc(-c2ccccc2)cc1 | -13 | 6 | / | 87* | 12 | -2
CC(=O)Nc1ccc2c(c1)CC(=O)N(C)C[C@H](C)[C@@H](CN(C)C(=O)NC(C)C)O2 | 2 | / | / | / | / | /
C[C@@H]1CN([C@H](C)CO)C(=O)c2cc(-c3ccncc3)cnc2O[C@@H]1CN(C)C(=O)NC1CCCC1 | 13 | -2 | -1[16.7 µM] | / | 9 | 7
COc1cccc(-c2nc(CS(=O)(=O)CC(=O)NCCCN3CCN(C)CC3)c(C)o2)c1 | -6 | 2 | 8 | -5 | 7 | 8
O=C(C[C@@H]1C[C@H]2c3cc(NS(=O)(=O)c4ccc(F)cc4)ccc3O[C@H]2[C@@H](CO)O1)NCc1ccc(Oc2ccccc2)cc1 | / | 1 | -306[16.7 µM] | 91* | -7 | 59*
C[C@@H]1CN([C@H](C)CO)C(=O)c2c(c3ccccc3n2C)-c2ccccc2CO[C@@H]1CN(C)C(=O)N[C@H](C)c1ccccc1 | -1 | 2 | -31[16.7 µM] | 22 | -5 | 0
CCN1C(=O)[C@H]2[C@@H](c3ccc(C)cc3)N3C(=O)N(c4ccc(C)cc4)C(=O)[C@@]3(Cc3ccccc3)[C@H]2C1=O | 4 | 3 | -79 | -24 | 3 | -37
